Among the data in ChEMBL document CHEMBL5653624 (Biochem Pharmacol, 2016) are Activity and inhibition values, retold here.

Activity calls are given as the source filed them. The rule behind the calls is not given here.

Data set [1] has as its system RAW264.7. Nature of the data set: Antiinflammatory activity in mouse RAW264.7 cells assessed as down regulation of LPS/IFNgamma-induced IL-6 gene expression at 1 uM preincubated for 20 hrs followed by LPS/IFNgamma stimulation and measured after 4 hrs by RT-qPCR analysis. The format is functional, cell-based. The following applies: time 24.0 hrs. In a few lines:
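RAW 264.7 macrophages in DMEM/10% FBS received 1 μM RGFP966 for 20 h, with LPS/IFNγ for the last 4 h. Washed with cold DPBS, total RNA isolated, integrity checked by 28S/18S. RT-qPCR by comparative Ct (2−ΔΔCt), fold change versus LPS/IFNγ control. Mean ± SD of 3–5 independent experiments.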
In general terms: Real-time PCR tracks product formation cycle by cycle.

A further data set concerns HBE. Nature of the data set: Antiinflammatory activity in HBE cells assessed as effect on LPS/IFNgamma-induced IL-1beta gene expression at 2 uM […] by RT-qPCR analysis. The format is functional, cell-based. The following applies: Homo sapiens. In a few lines: (§1)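 HBE cells (passage 73–103) or immortalized hASM cells (2–3 donors, passage 27–35), serum-starved. Then 2 μM RGFP966 for 20 h, with LPS/IFNγ for the last 4 h. Total RNA isolated; RT-qPCR by 2−ΔΔCt, fold change versus LPS/IFNγ control. Mean ± SD of 3–5 independent experiments.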

For another data set, the system named is HASMC. Nature of the data set: Antiinflammatory activity in HASMC cells assessed as effect on LPS/IFNgamma-induced IL-1beta gene expression at 2 uM […] by RT-qPCR analysis. The following applies: Homo sapiens. The data set is classed as functional, cell-based. In a few lines: as §1
Data set [2] can be described thus: Toxicity in C57bl/6 mouse precision-cut lung slices assessed as effect on tissue viability up to 10 uM measured after 20 hrs by LDH release assay. The format is tissue-based. An outline of the steps: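 PCLS (250 μm) from male C57bl/6 mice, agarose-filled lungs, washed four times, 3 slices/well at 37 °C 5% CO2; inhibitor at 1 and 10 μM for 20 h. LDH in medium measured on automatic analyzer, expressed relative to maximal release from 3 slices lysed with 1% Triton X-100 (30 min, 37 °C).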
For orientation: LDH in the medium is a marker of cell lysis.

The target of data set [3] is T1, Histone deacetylase 3 (Mus musculus) (UniProt O88895).
T1 sequence (whole entry): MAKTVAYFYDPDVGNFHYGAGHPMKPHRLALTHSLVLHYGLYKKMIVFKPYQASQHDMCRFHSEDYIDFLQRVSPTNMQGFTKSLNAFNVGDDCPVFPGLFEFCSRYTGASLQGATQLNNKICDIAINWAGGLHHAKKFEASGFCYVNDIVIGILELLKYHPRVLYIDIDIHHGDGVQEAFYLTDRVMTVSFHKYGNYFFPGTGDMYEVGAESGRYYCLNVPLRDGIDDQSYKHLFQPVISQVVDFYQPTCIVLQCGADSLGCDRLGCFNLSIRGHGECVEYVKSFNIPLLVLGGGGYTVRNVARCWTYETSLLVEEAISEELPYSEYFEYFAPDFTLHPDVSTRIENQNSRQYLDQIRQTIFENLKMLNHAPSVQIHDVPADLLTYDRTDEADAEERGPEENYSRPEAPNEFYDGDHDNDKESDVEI
Nature of the data set: Inhibition of HDAC3 in mouse RAW-Blue cells assessed as reduction in LPS/IFNgamma-induced NF-kappaB p65 transcriptional activity preincubated for 16 hrs followed by LPS/IFNgamma stimulation and measured after 4 hrs by SEAP reporter gene assay. The data set is classed as cell-based. The following applies: time 20.0 hrs. An outline of the steps:
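RAW-Blue cells (RAW 264.7-derived, stably expressing an NF-κB/AP-1-inducible secreted embryonic alkaline phosphatase) exposed to inhibitor for 20 h total, with 10 ng/ml LPS plus 10 ng/ml IFNγ added for the final 4 h. Supernatant mixed with QUANTI-Blue medium, 37 °C 1–2 h in the dark, absorbance 630 nm; reported as % of control.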
On the technique in general: A reporter such as luciferase makes a cellular process visible.

The target of data set [4] is T1, Histone deacetylase 3 (Mus musculus). Nature of the data set: Inhibition of HDAC3 in mouse RAW264.7 cells assessed as effect on histone H3 acetylation measured after 20 hrs by Western blot analysis. The format is cell-based. In a few lines:
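Histones extracted from RAW 264.7 cells after 20 h inhibitor treatment, protein quantified by micro BCA (BSA standard), and H3 and H4 acetylation assessed by Western blot versus vehicle-treated cells.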

Data set [5] has the same target. Put plainly: Inhibition of HDAC3 in mouse RAW264.7 cells assessed as effect on histone H4 peptide (GKGGKGLGKGGAKR) acetylation measured after 20 hrs by LC-MS/MS analysis. The format is cell-based. In a few lines: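 Histones from RAW 264.7 (20 h treatment) run on 15% SDS-PAGE (7 μg), Coomassie-stained H3/H4 bands excised, destained, and chemically acetylated with acetic anhydride-d6 in 1 M ammonium bicarbonate; endogenous lysine acetylation ratio derived by mass spectrometry from deuterated versus non-deuterated acetyl mass difference.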

Data set [6] concerns RAW264.7. Put plainly: Antiinflammatory activity in LPS/IFNgamma-stimulated mouse RAW264.7 cells assessed as effect on HDAC1 mRNA expression preincubated for 20 hrs followed by LPS/IFNgamma stimulation and measured after 4 hrs by RT-qPCR analysis. The data set is classed as functional, cell-based. The following applies: time 24.0 hrs.
For data set [7], the system named is RAW264.7. Put plainly: Antiinflammatory activity in LPS/IFNgamma-stimulated mouse RAW264.7 cells assessed as effect on IkappaBalpha mRNA expression preincubated for 20 hrs followed by LPS/IFNgamma stimulation and measured after 4 hrs by RT-qPCR analysis. The format is functional, cell-based. The following applies: time 24.0 hrs.
Another data set deals with Lung. Put plainly: Antiinflammatory activity in C57bl/6 mouse precision-cut lung slices assessed as effect on LPS/IFNgamma-induced HDAC3 gene expression at 1 to 10 uM preincubated for 20 hrs followed by LPS/IFNgamma stimulation and measured after 4 hrs by RT-qPCR analysis. The format is functional, tissue-based. The following applies: dose 1-10 µM, time 24.0 hrs.
Data set [8] has as its target Histone deacetylase 1 (Mus musculus) (UniProt O09106). Nature of the data set: Effect on HDAC1 nuclear localization in LPS/IFNgamma-stimulated mouse RAW264.7 cells preincubated for 20 hrs followed by LPS/IFNgamma stimulation and measured after 1 hr by Western blot analysis. The data set is classed as cell-based. An outline of the steps: (§2)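 RAW 264.7 cells treated for 20 h, then 1 h LPS/IFNγ, and fractionated into nuclear and cytosolic parts. Fractions immunoblotted, with PARP-1 and β-actin as internal controls. Densitometry with vehicle control set at 100%. Mean ± SD of 3–4 independent experiments.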

For data set [9], the target named is Histone deacetylase 2 (Mus musculus) (UniProt P70288). Nature of the data set: Effect on HDAC2 nuclear localization in LPS/IFNgamma-stimulated mouse RAW264.7 cells preincubated for 20 hrs followed by LPS/IFNgamma stimulation and measured after 1 hr by Western blot analysis. The data set is classed as cell-based. An outline of the steps:
as §2

The target of data set [10] is T1, Histone deacetylase 3 (Mus musculus). Nature of the data set: Effect on HDAC3 nuclear localization in LPS/IFNgamma-stimulated mouse RAW264.7 cells preincubated for 20 hrs followed by LPS/IFNgamma stimulation and measured after 1 hr by Western blot analysis. The data set is classed as cell-based. In a few lines: as §2
Data set [11] has as its system RAW264.7. Put plainly: Effect on HDAC3-NFkappaB p65 protein-protein interaction in LPS/IFNgamma-stimulated mouse RAW264.7 cells at 1 uM preincubated for 20 hrs followed by LPS/IFNgamma stimulation and measured after 1 hr by immunoprecipitation analysis. The data set is classed as cell-based. An outline of the steps: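 RAW 264.7 cells treated for 20 h, then LPS/IFNγ-stimulated. Lysates rotated 4 h at 4 °C and cleared. NF-κB p65 immunoprecipitated with mouse monoclonal antibody overnight at 4 °C, then Protein A/G agarose for 6 h at 4 °C, followed by washes. Immunoblot for HDAC 3, densitometry normalized to NF-κB p65. Mean ± SD of 3 experiments.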

Chain of Histone deacetylase 1 (Mus musculus) (O09106 whole entry): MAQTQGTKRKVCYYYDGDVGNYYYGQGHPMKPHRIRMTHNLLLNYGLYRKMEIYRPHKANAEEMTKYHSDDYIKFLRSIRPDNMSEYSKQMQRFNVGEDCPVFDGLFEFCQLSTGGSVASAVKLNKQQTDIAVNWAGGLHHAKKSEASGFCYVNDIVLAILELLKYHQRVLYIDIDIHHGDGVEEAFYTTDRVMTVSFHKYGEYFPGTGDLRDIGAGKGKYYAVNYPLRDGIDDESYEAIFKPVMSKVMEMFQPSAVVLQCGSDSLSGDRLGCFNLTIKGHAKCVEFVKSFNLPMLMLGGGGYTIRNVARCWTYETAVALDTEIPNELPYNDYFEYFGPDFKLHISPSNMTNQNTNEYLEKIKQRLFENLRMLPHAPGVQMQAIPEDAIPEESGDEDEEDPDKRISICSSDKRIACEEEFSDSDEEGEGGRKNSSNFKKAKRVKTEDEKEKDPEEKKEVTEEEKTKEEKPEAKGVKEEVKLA
Chain of Histone deacetylase 2 (Mus musculus) (P70288 whole entry): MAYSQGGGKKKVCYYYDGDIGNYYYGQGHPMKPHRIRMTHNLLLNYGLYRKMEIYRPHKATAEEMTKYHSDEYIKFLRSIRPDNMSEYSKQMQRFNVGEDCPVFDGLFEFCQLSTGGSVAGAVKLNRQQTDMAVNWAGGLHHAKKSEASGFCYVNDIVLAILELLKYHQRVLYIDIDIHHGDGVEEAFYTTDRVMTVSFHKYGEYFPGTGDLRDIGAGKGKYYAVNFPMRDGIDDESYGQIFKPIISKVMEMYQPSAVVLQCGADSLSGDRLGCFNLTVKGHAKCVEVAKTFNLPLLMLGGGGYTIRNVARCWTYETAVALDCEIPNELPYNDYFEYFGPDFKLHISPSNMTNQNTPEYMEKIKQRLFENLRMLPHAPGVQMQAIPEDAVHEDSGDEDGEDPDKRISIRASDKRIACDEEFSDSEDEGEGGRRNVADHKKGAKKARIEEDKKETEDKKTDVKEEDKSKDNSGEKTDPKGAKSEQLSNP

Regarding `Nc1cc(F)ccc1NC(=O)/C=C/c1cnn(C/C=C/c2ccccc2)c1`, in the data set with RAW264.7 [1], the result was Active. The outcome (with HBE; with HASMC; in the data set with RAW264.7 [6]; in the data set on RAW264.7 [7]; in the data set on Lung; in data set [8]) was inactive. In addition, the outcome (in [9]; in data set [10]; in the data set with RAW264.7 [11]) was inactive. Besides, the Activity result in [2] is “Non-Toxic”. Moreover, the inhibition result in data set [3] is “Active”. Moreover, the inhibition entry in data set [4] and in data set [5] was “inactive” throughout.
